Xi reactivation = activators of inactive X chromosome reactivation, primary screen, imaging, XiGFP fibroblasts, GFP high-content imaging, set 2 | 360,000 tested, 0.055% active | AID 743238, 2013 | XiGFP mouse fibroblasts, % GFP-positive cells imaging, 3 d; cells co-treated with 5-aza-dC sensitizer; scaled so ellipticine positive control = 100% | activation, % at 7.58 µM;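 active = mean normalized replicate activation at least 10% and every replicate at or above 10%; inconclusive = only one of the two criteria met; inactive = mean below 10% and not all replicates reach 10%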;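 also: 0% = median of on-plate neutral control wells and 100% = ellipticine 6 µM median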
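System: XiGFP fibroblasts, SV40-immortalized. Medium: DMEM plus 5-aza-dC sensitizer. Doses: single point. Timing: 3 d treatment, 15 min room-temperature fixation. Control set: ellipticine 6 µM.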
RAD54 inh = inhibitors of human RAD54 branch migration, primary screen, biochemical, fluorescence, single point | 360,000 tested, 0.14% active | RAD54 Holliday junction branch migration, FAM/BHQ fluorescence | inhibition, % at 10.4 µM | DNA repair and recombination protein RAD54-like (Homo sapiens), Q92698;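 active = mean normalized replicate activity at least 40 and at least half of replicates scoring 40 or more; inconclusive = only one of the two criteria met; inactive = mean below 40 and under half of replicates reaching 40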;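 also: 0% = median of neutral control wells and 100% = median of positive control wells; inhibitors cause a drop in the FAM fluorescence signal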
RAD52 anneal inh = RAD52 DNA annealing inhibitors, primary screen, biochemical, FRET, single point, set 2; recombinant RAD52 DNA annealing, FRET fluorescence; DNA repair protein RAD52 homolog (Homo sapiens), P43351; 360,000 tested, 0.46% active; inhibition, % at 18.7 µM;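 active = every replicate showing at least 50% inhibition; inconclusive = mean inhibition at least 50% but not in every replicate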
PglD DTNB = C. jejuni PglD acetyltransferase inhibitors, primary screen, biochemical, DTNB colorimetric, single point; UDP-N-acetylbacillosamine N-acetyltransferase PglD (Campylobacter jejuni); purified PglD enzyme, DTNB colorimetric CoA detection; inhibition, % at 12.5 µM; 360,000 tested, 0.098% active; in the data active = inhibition above about 16%, passing the limit was not always enough; inconclusive = no clear call, values can overlap the other calls
Ecoli rRNA inh = reduced GFP signal of wild-type E. coli, primary screen, bacterial rRNA inhibitor project, GFP/RFP fluorescence, OD600, single point; GFP signal change (wild-type ribosome), % (test concentration not listed); E. coli WT GFP vs humanized-ribosome RFP mutants, 24 h; active compounds read low; DMSO median 0, no signal -100; 350,000 tested, 1.6% active;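 active = significant combined selectivity score with lowered wild-type GFP, culture density cut under 30%, mutant RFP and density less affected; inactive = any of these conditions unmet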
E-sel inducer = E-selectin induction in HUVECs, primary screen, imaging, HUVEC, immunofluorescence imaging, single point; P16581; normalized: neutral wells 0, TNF-alpha wells 100; activation, % at 7.58 µM; 260,000 tested, 0.37% active; AID 686992, 2013;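 active = mean E-selectin-positive cell signal at least 10% of the positive control, reached in at least 60% of replicates, without over 20% cell loss; inconclusive = no rule given, readout overlaps actives, possibly toxicity-flagged; inactive = the rest, including those meeting only one limit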
Target sequence (P16581 whole entry, looked up): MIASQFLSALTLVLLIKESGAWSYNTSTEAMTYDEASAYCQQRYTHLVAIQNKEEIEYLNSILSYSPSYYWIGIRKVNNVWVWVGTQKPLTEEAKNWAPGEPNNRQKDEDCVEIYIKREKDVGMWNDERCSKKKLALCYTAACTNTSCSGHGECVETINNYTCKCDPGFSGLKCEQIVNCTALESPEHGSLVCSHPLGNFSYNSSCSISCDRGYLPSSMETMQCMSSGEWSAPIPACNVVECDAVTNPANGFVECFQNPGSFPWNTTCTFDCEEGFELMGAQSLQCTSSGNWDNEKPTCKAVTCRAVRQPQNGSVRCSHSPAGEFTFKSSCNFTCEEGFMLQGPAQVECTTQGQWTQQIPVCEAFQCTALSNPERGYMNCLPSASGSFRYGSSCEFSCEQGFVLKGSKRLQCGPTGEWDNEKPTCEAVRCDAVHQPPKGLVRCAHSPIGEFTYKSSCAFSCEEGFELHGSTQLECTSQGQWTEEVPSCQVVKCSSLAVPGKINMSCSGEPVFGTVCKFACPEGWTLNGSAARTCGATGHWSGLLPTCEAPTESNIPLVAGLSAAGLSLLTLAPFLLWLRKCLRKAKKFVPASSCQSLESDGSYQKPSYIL
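Test system: HUVEC; input: 3,000 HUVEC/well; measured by: immunofluorescence imaging; read-out: % PE-positive cells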
PglD inh SP = PglD acetyltransferase inhibitors, confirmation, biochemical, DTNB absorbance, single point, cherry-picked samples; Purified C. jejuni PglD, DTNB absorbance 412 nm; shares compounds with PglD DTNB; 320 tested, under 10 active; inhibition, % at 20 µM;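 active = mean inhibition across replicates of at least 20% with every single replicate also at 20% or more; inconclusive = mean inhibition at least 20% but some replicate falls below 20%; inactive = mean inhibition under 20% and not all replicates reach it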;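 also: initial rate of CoA release by acetyl transfer from AcCoA to the UDP-4-amino sugar; 0% = median of neutral control wells and 100% = median of positive control wells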
Active calls of the source: *; ? = inconclusive; · = no result shown. Rows were chosen to be rich in hits. Some 2% of all compounds tested hit in one or more screens of this group.

SMILES	Xi reactivation	RAD54 inh	RAD52 anneal inh	PglD DTNB	Ecoli rRNA inh	E-sel inducer	PglD inh SP
Fc1ccc(CNC(=S)NC2CCCCC2)cc1	0	6	-11	35*	-5	·	3
CCCC(=O)Nc1ccc2c(c1)C(=O)N(C)C[C@H](OC)[C@H](C)CN(C(=O)c1ccccc1F)[C@H](C)CO2	0	1	-9	2	3	0	·
Cc1cc(C)c2nc(Nc3nc(-c4ccccc4)cc(=O)[nH]3)nc(C)c2c1	1	·	-28	·	24	0	·
Nc1cc(=O)[nH]c(=S)n1-c1cccc(C(F)(F)F)c1	·	3	·	44*	·	·	0
C[C@H](CO)N1C[C@H](C)[C@H](CN(C)CC2CCCCC2)Oc2c(NS(=O)(=O)c3ccc(F)cc3)cccc2C1=O	0	-5	0	4	-1	1	·
COc1ccc(C(CNc2ccc(S(C)(=O)=O)cc2[N+](=O)[O-])N(C)C)cc1OC (stereo unspecified)	0	-9	-7	23*	5	0	2
O=C(NC1CCN(Cc2ccccc2)CC1)c1ccc(Cn2c(=S)[nH]c3ccc(N4CCOCC4)cc3c2=O)cc1	0	4	-19	1	3	9	·
CCOc1ccc(NC(=O)NN2C(C)CCCC2C)cc1 (stereo unspecified)	0	-14	7	20*	1	0	6
CC(=O)N1CC[C@@H]2[C@H](CO)Nc3ccc(C#Cc4cccnc4)cc3[C@@H]21	0	7	-11	0	2	0	·
CCOc1ccc(N2CC(C(=O)NCCc3ccc(S(N)(=O)=O)cc3)CC2=O)cc1 (stereo unspecified)	0	4	-7	31*	8	0	?
O=Cc1ccc(OCCN2CCCC2=O)cc1	0	-6	-6	44*	11	0	-4
COc1ccc2c(c1)CC(N1CCN(C)CC1)c1cc(OC)ccc1S2 (stereo unspecified)	0	·	40	·	-28	·	·
Cc1cccc2cc(C3CC(c4ccco4)=NN3C(=O)CCC(=O)O)c(Cl)nc12 (stereo unspecified)	0	6	0	23*	3	1	-6
CCOC(=O)c1c(-c2ccccc2)oc2ccc(O)c(CN(C)C)c12	·	24	·	5	·	·	·
NCc1csc(Nc2cc(Oc3ccccc3)ncn2)n1	0	4	7	21*	-2	?	0
O=C1S/C(=C\c2ccc(O)c([N+](=O)[O-])c2)C(=O)N1Cc1cccc([N+](=O)[O-])c1	0	6	-5	2	17	·	·
Cc1nc([N+](=O)[O-])c(Sc2nc3ccccc3n2C)n1Cc1ccccc1	0	2	-16	30*	0	0	7
C[C@H](NC(N)=O)C(=O)Nc1ccc2c(c1)OCO2	0	9	-9	22*	3	5	3
CO[C@@H]1CN(C)C(=O)c2ccc(NC(=O)NC(C)C)cc2OC[C@@H](C)N(Cc2cncnc2)C[C@@H]1C	0	·	·	·	1	0	·
CCOCCCNC(=S)NCCNc1nc2c(C)cccc2cc1C#N	·	9	·	-4	·	·	·
COC(=O)C1SCC2C(=O)N(Cc3ccc(F)cc3)CC(=O)N21 (stereo unspecified)	0	-17	-20	26*	10	·	5
COC(=O)c1cc(C)ccc1OCc1ccc([N+](=O)[O-])cc1	0	2	-1	23*	7	·	-3
CO[C@@H]1CN(C)C(=O)c2ccc(NC(=O)c3cc(C)on3)cc2OC[C@H](C)N(C(C)=O)C[C@H]1C	0	-2	-2	1	-1	0	·
C[C@@H]1CN([C@H](C)CO)C(=O)c2cccc(NC(=O)C3CC3)c2O[C@H]1CN(C)Cc1ccc(C(=O)Nc2ccccc2N)cc1	0	5	9	7	-6	0	·
